{"source": "paper PMC11577422", "about": "(Chemical Research in Toxicology, 2024)", "key": {"[1]": {"test_system": "rat liver microsomes (RLM)", "conditions": "pretr., ref Peterson et al. (2005) [32]; cited from earlier work"}, "[2]": {"test_system": "rat liver microsomes (RLM)", "conditions": "untr., 50 μM furan, ref Gates et al. (2012) [30]; cited from earlier work"}, "[3]": {"test_system": "human liver microsomes (HLM)", "conditions": "50 μM furan, ref Gates et al. (2012) [30]; cited from earlier work"}, "[4]": {"test_system": "CYP 2E1", "conditions": "ref Peterson et al. (2005) [32]; cited from earlier work"}, "[5]": {"test_system": "CYP 2E1", "conditions": "cited from earlier work"}, "[6]": {"assay": "Cytotoxicity via cell viability using resazurin reduction in pRH", "format": "cell-based", "conditions": "male, Wistar, rat, primary rat hepatocytes"}, "[7]": {"test_system": "primary rat hepatocytes (pRH)", "assay": "Adduct formation", "format": "in vitro ADME", "conditions": "for AcCys-AcA formation in cell supernatants / formation of AcLys-AcA in cell supernatants: pRH incubated with 2-MF (10–1000 μM) or AcA (0.1–5 μM), 1–48 h; for AcLys-AcA in cell supernatant compared to the negative control: pRH", "summary_of_the_method": "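Hepatocytes came from adult male Wistar rats (150–250 g) and were used only at ≥80% viability. Cells were seeded at 1 million cells/mL on collagen-coated dishes, allowed 3 h to attach, then PBS-washed. Incubation was at 37 °C, 5% CO₂ with test compound for 1, 6, 18, 24 or 48 h. Supernatants got 1 μM final AcLys-BDA internal standard, SPE cleanup, then UHPLC-ESI⁺-MS/MS (MRM m/z 269.2/164.2). Untreated negative control; n = 3–6.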"}, "[8]": {"assay": "Chemical reaction of AcA with AcCys, adduct determined by HPLC-MS/MS", "format": "physicochemical", "conditions": "AcA (1 μM) with AcCys (4 mM) in water, 37 °C", "summary_of_the_method": "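Mixture shaken at 600 rpm and sampled over incubation time. Adduct was detected by HPLC-ESI⁺-MS/MS on a Synergi Hydro-RP column with a formic acid/acetonitrile gradient, MRM quantifier m/z 241.9/112.9, and reported as peak area (AUC). n = 3, mean ± standard deviation.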"}, "[9]": {"assay": "Chemical reaction of AcA with AcLys, adduct determined by HPLC-MS/MS", "format": "physicochemical", "summary_of_the_method": "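AcA was at 10 μM; the mixture was shaken at 600 rpm to mimic the microsomal incubation matrix and sampled over time. AcLys-AcA was measured by HPLC-ESI⁺-MS/MS. n = 3, mean ± standard deviation.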"}, "[10]": {"assay": "Stability of AcLys-AcA in solvents", "format": "physicochemical"}, "[11]": {"test_system": "pRH", "assay": "GSH depletion in pRH after exposure to 2-MF", "format": "cell-based, rat", "conditions": "data not shown"}, "[12]": {"test_system": "HepG2 cells", "assay": "GSH depletion in HepG2 cells after exposure to 2-MF", "format": "cell-based", "conditions": "data not shown"}, "[13]": {"test_system": "rat liver microsomes (RLM)", "format": "in vitro ADME", "conditions": "RLM, untr.; II) low substrate concentrations (10 and 100 μM 2-MF); 10 min", "summary_of_the_method": "(§1)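 Pooled liver microsomes (male Sprague–Dawley rat; mixed-gender human) at 1.0 mg protein/mL in 50 mM phosphate or Tris buffer with 3 mM MgCl₂ and 4 mM AcLys trap. Preincubated with 2-MF (10–750 μM) for 5 min at 37 °C, NADPH-started, 10 min. Stopped with cold MeCN containing 1 μM AcLys-BDA; AcLys-AcA by HPLC-MS/MS. Kinetics fitted biphasically; heat-inactivated and no-NADPH controls; n = 3–6.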"}, "[14]": {"molecular_target": "CYP 2E1 (Homo sapiens, UniProt P05181)", "sequence (P05181 whole entry)": "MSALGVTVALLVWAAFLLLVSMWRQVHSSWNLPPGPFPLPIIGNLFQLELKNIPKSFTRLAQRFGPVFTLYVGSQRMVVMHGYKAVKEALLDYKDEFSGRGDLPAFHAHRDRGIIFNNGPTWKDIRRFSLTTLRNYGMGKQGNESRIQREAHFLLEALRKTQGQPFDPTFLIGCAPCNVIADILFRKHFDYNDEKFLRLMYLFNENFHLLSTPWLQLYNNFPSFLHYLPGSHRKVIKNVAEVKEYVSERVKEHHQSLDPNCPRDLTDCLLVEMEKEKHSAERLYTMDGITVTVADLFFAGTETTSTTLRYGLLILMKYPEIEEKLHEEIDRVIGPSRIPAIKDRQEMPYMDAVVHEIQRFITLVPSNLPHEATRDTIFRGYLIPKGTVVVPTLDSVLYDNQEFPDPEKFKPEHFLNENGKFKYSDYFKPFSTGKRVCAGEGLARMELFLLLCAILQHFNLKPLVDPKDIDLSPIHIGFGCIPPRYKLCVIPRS", "format": "in vitro ADME", "conditions": "Supersomes CYP 2E1, 100 and 500 μM 2-MF, 10, 30 or 60 min; negative control without NADPH"}, "[15]": {"test_system": "human liver microsomes (HLM)", "format": "in vitro ADME", "conditions": "10 min", "summary_of_the_method": "as §1"}, "[16]": {"test_system": "rat liver microsomes (RLM)", "conditions": "ref Ravindranath and Boyd (1985) [9], cited from earlier work; for Km: RLM"}, "[17]": {"conditions": "20 or 400 μM furan, ref Gates et al. (2012) [30]"}}, "note": "Like-named read-outs stand apart in the source and are kept apart here.", "data": [{"smiles": "c1ccoc1", "note": "[Furan]", "values": [{"measurement": "Km", "setting": "[1]", "value": "18.5 ± 6.8", "unit": "µM"}, {"measurement": "vmax", "setting": "[2]", "value": "0.0016 μmol/(mg prot.·min)"}, {"measurement": "vmax", "setting": "[3]", "value": "0.0013 μmol/(mg prot.·min)"}, {"measurement": "Ecat", "setting": "[4]", "value": "3.9e-1"}, {"measurement": "Km", "setting": "[4]", "value": "65.1 ± 16.4", "unit": "µM"}, {"measurement": "kcat", "setting": "[4]", "value": "26 μmol/(μmol CYP·min)"}, {"measurement": "Km", "setting": "[5]; [17]", "value": "24 ± 13", "unit": "µM"}, {"measurement": "kcat", "setting": "[5]; [17]", "value": "34 ± 4 μmol/(μmol CYP·min)"}, {"measurement": "vmax", "setting": "[5]; 20 or 400 μM furan, ref [30]", "value": "34 ± 4", "unit": "pmol BDA/pmol CYP/min"}, {"measurement": "Ecat", "setting": "[5]; ref Gates et al. (2012) [30]", "value": 1.4}]}, {"smiles": "CC(=O)C=CC=O", "note": "[AcA, 3-acetylacrolein]", "values": [{"measurement": "EC50 at 24 h", "setting": "[6]", "value": "8.5 ± 1.3", "unit": "µM"}, {"measurement": "AcCys-AcA formation in cell supernatants", "setting": "[7]", "value": "No evidence of AcCys-AcA formation"}, {"measurement": "formation of AcLys-AcA in cell supernatants", "setting": "[7]", "value": "detected"}, {"measurement": "AcLys-AcA in cell supernatant compared to the negative control", "setting": "[7]; 0.5 μM AcA, 48 h", "value": "differed significantly"}, {"measurement": "AcLys-AcA in cell supernatant compared to the negative control", "setting": "[7]; 5 μM AcA, all time points (1–48 h)", "value": "highly significant increase"}, {"measurement": "time to completion of adduct formation", "setting": "[8]", "value": "< 1", "unit": "min"}, {"measurement": "time to completion of adduct formation", "setting": "[9]; AcA (1; 10 μM) with AcLys (4 mM) in K2HPO4 buffer (50 mM, pH 7.4), 37 °C", "value": "< 1", "unit": "min"}]}, {"smiles": "CC(=O)N[C@@H](CCCCN1C(=O)C=CC1C)C(=O)O", "note": "(stereo partly drawn) [AcLys-AcA, L-2-Acetamido-6-(2-methyl-5-oxo-2,5-dihydro-1H-pyrrol-1-yl)hexanoic Acid]", "values": [{"measurement": "stability (NMR)", "setting": "[10]; in organic solvents", "value": "unstable"}, {"measurement": "stability of NMR and MS signals", "setting": "[10]; in water", "value": "stable"}, {"measurement": "stability of adduct yield", "setting": "[9]; reaction mixture of AcA with AcLys (4 mM) in K2HPO4 buffer pH 7.4, 37 °C", "value": "stable for up to 24 h"}]}, {"smiles": "Cc1ccco1", "note": "[2-MF, 2-Methylfuran]", "values": [{"measurement": "EC50 at 24 h", "setting": "[6]", "value": "551 ± 53.1", "unit": "µM"}, {"measurement": "AcCys-AcA formation in cell supernatants", "setting": "[7]", "value": "No evidence of AcCys-AcA formation"}, {"measurement": "formation of AcLys-AcA in cell supernatants", "setting": "[7]", "value": "detected"}, {"measurement": "AcLys-AcA in cell supernatant compared to the negative control", "setting": "[7]; 100 μM 2-MF, 1 h", "value": "significant increase"}, {"measurement": "depletion of GSH", "setting": "[11]", "value": "no depletion of GSH"}, {"measurement": "depletion of GSH", "setting": "[12]", "value": "no depletion of GSH"}, {"measurement": "vmax", "setting": "[13]", "value": "0.09 μmol/(mg prot.·min)"}, {"measurement": "AcA formation compared to the negative control", "setting": "[14]", "value": "significant formation of AcA"}, {"measurement": "vmax", "setting": "[15]; HLM; I) high substrate concentrations (250, 500, 750 μM 2-MF)", "value": "0.88 μmol/(mg prot.·min)"}, {"measurement": "vmax", "setting": "[15]; HLM; II) low substrate concentrations (10 and 100 μM 2-MF)", "value": "0.12 μmol/(mg prot.·min)"}, {"measurement": "vmax", "setting": "[16]; RLM from untreated rats, Eadie-Hofstee", "value": "0.53 μmol/2 mg microsomal protein/min"}, {"measurement": "Km", "setting": "[16]; pretr. (phenobarbital)", "value": 463, "unit": "µM"}, {"measurement": "Km", "setting": "[16]; untr., 2.5–20 mM total 2-MF", "value": 1420, "unit": "µM"}, {"measurement": "vmax", "setting": "[16]; rats pretreated with phenobarbital", "value": "0.81 μmol/2 mg microsomal protein/min"}]}]}
